Assay outcomes: PubChem BioAssay, several laboratories
hK5 inh: blocks human kallikrein 5 protease activity. AID 873. 210,000 tested, 0.59% active. inhibition, % at 5 µM. recombinant hK5, fluorogenic AMC substrate cleavage;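 active = inhibition of 40% or more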
Target sequence (Q9Y337 67-293 limits assumed): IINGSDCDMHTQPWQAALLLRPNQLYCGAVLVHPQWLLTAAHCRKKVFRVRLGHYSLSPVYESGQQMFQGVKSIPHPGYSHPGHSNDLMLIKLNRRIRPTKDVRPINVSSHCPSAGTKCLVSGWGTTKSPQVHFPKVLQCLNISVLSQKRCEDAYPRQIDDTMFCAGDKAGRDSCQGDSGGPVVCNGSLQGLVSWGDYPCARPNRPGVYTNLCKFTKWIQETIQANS
thrombin 1536: thrombin (human) inhibition. P00734. alpha-thrombin, Boc-VPR-AMC fluorogenic substrate cleavage. inhibition, % at 5 µM. 220,000 tested, 0.26% active;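 active = inhibition at or above 40%; inactive = inhibition below 40%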
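System: human alpha-thrombin protein; Compound dosing: one concentration per compound, 5 µM, with 0.2% DMSO; Timing: reaction at room temperature; Technique: AMC fluorescence, 355/460 nm; Controls: enzyme without compound as high, wells lacking enzyme as low.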
TbHK1 inh: blocks Trypanosoma brucei hexokinase 1 activity; recombinant TbHK1, G6PDH-coupled NADH A340; inhibition, % at 10 µM; 220,000 tested, 0.11% active;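 active = inhibition of 50% or more in the single-dose primary screen; inactive = inhibition below 50%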
FXIa inh: factor XIa (human) inhibition; P03951; purified FXIa, Boc-Glu-Ala-Arg-AMC fluorogenic substrate; inhibition, % at 5 µM; 220,000 tested, 0.14% active; AID 798;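 active = inhibition of at least 40%; inactive = inhibition below 40%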;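 note: fluorescence of freed AMC excited at 355 nm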
FXIIa inh: inhibitors of human coagulation factor XIIa; inhibition, % at 5 µM; 220,000 tested, 0.3% active; AID 800; P00748; purified FXIIa, Boc-QGR-AMC fluorogenic substrate, 2 h; in the data active = inhibition above about 40%
A number is an active result; i = inactive; nt = no result given. The list is not random: actives were taken first. Their share in the collection is about 1.1%.

SMILES	hK5 inh	thrombin 1536	TbHK1 inh	FXIa inh	FXIIa inh
Cc1ccc(O)c(-c2cc(-c3ccccc3C)[nH]n2)c1	50	i	i	i	i
CCN1CCCC1CNC1=NCCCCC1 (centres undefined)	i	i	i	i	i
CCCCCC(=O)N1CC2(CC)CN(C(=O)CCCCC)CC(CC)(C1)C2=O	i	i	i	i	i
CC(C)C(NC(=O)C(Cc1ccccc1)NC(=O)OCc1ccccc1)C(=O)O (centres undefined)	i	i	i	47	i
CCOCCCn1cnc2c(c1=O)c1nc3ccccc3nc1n2-c1ccc(C)cc1	i	i	i	i	i
C(=N\c1nc2ccccc2n1CCN1CCCCC1)/c1ccc2c(c1)OCO2	i	i	i	i	i
COc1cccc(C2CCCCN(C)C2=O)c1 (centres undefined)	i	i	i	i	i
Cc1c(N=C/C=C2\N(C)c3ccccc3C2(C)C)c(=O)n(-c2ccccc2)n1C	i	i	i	i	i
CCC(=O)NC(=S)NNC(=O)c1ccc(O)cc1	i	i	i	i	i
COc1ccc(C(=O)Nc2ccccc2C(=O)NCc2ccco2)cc1OC	42	i	i	i	i
CSc1nc(C)c(CCO)c(=O)[nH]1	i	i	i	i	i
O=C(O)Cn1c(SCCOc2ccccc2)nc2ccccc21	42	i	i	i	i
CC(C)Cc1cc(C(=O)NCc2cccs2)no1	55	i	i	i	i
O=C(Nc1ccccc1)OC1CCCCc2cccnc21 (centres undefined)	i	i	i	i	i
CCOC(=O)c1cnn(-c2ncnc3sc4c(c23)CCC4)c1N	i	49	i	i	i
Cc1ccc(S(=O)(=O)N2CCN(Cc3ccccc3)CC2)c(C)c1N(C)S(=O)(=O)c1ccccc1	i	i	i	i	i
O=C(O)c1ccc(S(=O)(=O)c2ccc3c(c2)C(=O)N(NC(=O)c2cccnc2)C3=O)cc1	i	i	i	i	i
CCOC(=O)N1CCN(C(=O)c2ccc3c(=O)n(Cc4ccc(OC)cc4)c(=S)[nH]c3c2)CC1	48	i	i	i	i
COc1ccc(CCNS(=O)(=O)c2ccc3c(c2)OCCO3)cc1OC	69	i	i	i	i
Cn1nccc1C(=O)N1CCc2c([nH]c3ccccc23)C1c1ccc(F)cc1 (centres undefined)	i	i	i	i	i
NC(=O)/C(=N\OC(=O)c1ccco1)c1nc(-c2ccc(Br)cc2)cs1	i	78	i	i	41
Cc1noc(C)c1CSc1nc2ccccc2c(=O)n1-c1ccc(F)cc1F	i	i	i	i	43
CCOC(=O)C(C)n1cnc2sc3c(c2c1=O)CCC3 (centres undefined)	40	i	i	i	i
CC(C)CCNC(=O)C(CC(C)C)N(Cc1ccc2c(c1)OCO2)C(=O)c1snc(C(N)=O)c1N (centres undefined)	i	i	i	i	i
C=CCn1cc(C(=O)NCc2cccnc2)c(=O)c2cc(S(=O)(=O)N(CC)CC)ccc21	i	i	i	i	i
SMILES	hK5 inh	thrombin 1536	TbHK1 inh	FXIa inh	FXIIa inh
Brc1ccc(-c2csc(N/N=C/c3ccco3)n2)cc1	i	i	i	i	i
Cc1ccc(C(=O)Nc2ccc3c(c2)CCC3)o1	84	i	i	i	i
CCN(CC)S(=O)(=O)c1ccc2c(c1)c(=O)c(C(=O)NCc1ccco1)cn2C	i	62	i	i	i
CCCC(=O)n1nc(-c2ccc(C)cc2)nc1NCc1ccco1	nt	58	i	i	i
N#CC1=C(N)NC(SCc2ccccc2)=C(C#N)C12CCCC2	45	i	i	i	i
COc1cc(NC(=O)Cn2c(=O)n(-c3cccc(C)c3)c(=O)c3c(C)c(C)sc32)cc(OC)c1	i	i	i	i	i
CCOC(=O)N1CCN(C(=O)c2ccc3c(=O)n(Cc4ccccc4)c(=S)[nH]c3c2)CC1	i	i	i	i	i
Cc1cc(-n2ccnc2)n2c(nc3ccccc32)c1C#N	i	i	i	i	106
CC1(C)CC2(CC(c3ccccc3)c3ccc(O)cc3O2)NC(=S)N1 (centres undefined)	i	i	i	i	i
Cc1nc(N)sc1N=Nc1ccc(F)cc1	i	i	i	i	i
CC(=O)Nc1c(C)ccc(CNC(=O)COc2cc(C)ccc2C)c1C	i	i	i	i	i
CCN(CC)C(=O)CN1CCN(c2ncccn2)CC1	64	i	i	i	i
COCCCNC(=O)Cc1coc2ccc3ccccc3c12	i	i	i	i	i
CC(=O)Cc1nsc(NC(=O)c2cccc(F)c2)n1	52	i	i	i	i
COc1ccc(-c2cc(C(F)F)n3ncc(C(=O)N4CCc5ccccc54)c3n2)cc1	i	i	i	i	i
CCOc1ccc(NC(=O)CN2CCC(n3cnc4cc(F)ccc43)CC2)cc1	i	i	i	i	i
COc1ccc(S(=O)(=O)NCCC(C)C)cc1OC	121	i	i	i	i
CC(C)(C)NC(=O)C1N(c2cccnc2)C(=O)C2C(C(=O)Nc3ccccc3F)C3(C)C=CC21O3 (centres undefined)	i	i	i	i	i
Cc1ccc(Nc2nc(-c3sc(NC(=O)c4ccco4)nc3C)cs2)cc1	54	i	i	i	i
O=C(O)c1ccc(N/C(=N\S(=O)(=O)c2ccc(Cl)cc2)c2ccccc2)cc1	i	i	i	44	64
CCCCOC(=O)c1ccc(NC(=O)C(=O)NCc2ccccn2)cc1	i	i	i	i	i
Cn1ncc(Cl)c1C(=O)N1CCN(C(=O)c2ccco2)CC1	i	i	i	i	i
CC12CCC(c3c(C(=O)O)nn(-c4ccc(F)cc4)c31)C2(C)C (centres undefined)	i	i	i	i	i
CC1(C)CC2CC(C)(CN2CC(=O)C(C#N)c2ccccc2)C1 (centres undefined)	115	i	i	i	i
CCOC(=O)C(CC)n1cnc2sc3c(c2c1=O)CCC3 (centres undefined)	i	i	i	i	i
SMILES	hK5 inh	thrombin 1536	TbHK1 inh	FXIa inh	FXIIa inh
O=C(Nc1ccc(Cc2ccncc2)cc1)c1ccco1	70	40	i	i	i
CCN=C1SCC(=O)N1c1ccc(OC)cc1	44	i	i	i	i
COc1ccc(-c2cc([C@H]3[C@@H]4C=CCC[C@@]4(C)C(=O)N3Cc3ccccc3)ccc2F)cc1	42	i	i	i	i
COC(=O)C1=C(NC(=O)c2cccs2)CCS1	i	i	66	i	i
CC(C)(C)c1ccc(C(=O)Nc2ccc(NC(=O)c3ccco3)cc2)cc1	99	i	i	i	i
CCCOc1ccc(/C=N/NC(=O)C(=O)Nc2ccccn2)cc1	i	i	i	i	i
CCC(C)NC(=O)CSc1nc2ccsc2c(=O)n1NC(=O)c1ccccc1 (centres undefined)	i	i	i	i	41
CCOC(=O)C(=CNc1ccc(Oc2cncc(Cl)c2)nc1)C(=O)OCC	i	i	i	i	i
CCN(CC)c1cc(C)c2cc(NC(=O)CNC(C)=O)ccc2n1	142	i	i	i	i
C/C(Cc1ccccc1)=N\NC(=O)CNC(=O)/C=C\c1ccccc1	113	i	i	51	i
Cc1nn(-c2ccccc2)c(Cl)c1CN(C(=O)CCl)c1ccc(Cl)cc1	45	i	i	i	i
